Experimental data taken from ChEMBL document CHEMBL1158901, “Chemical constituents of Garcinia fusca: structure elucidation of eight new xanthones and their cancer chemopreventive activity” (J Nat Prod, 2003).

Assays:
[1] = Inhibition of TPA-induced EBV-early antigen activation in human Raji cells per 32 pmol TPA after 48 hrs; assay type: cell-based, human gammaherpesvirus 4
Procedure, shortened: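 EBV-EA induction in Raji cells by 4 mM n-butyric acid plus 32 pmol TPA in RPMI 1640/10% FCS, 37 °C for 48 h, with compound at mol ratios to TPA of 10 to 1000. EA-positive cells counted blind, ≥500 per assay, relative to TPA-only control. IC50 is the mol ratio to TPA giving 50% inhibition, estimated by probit transformation.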

[2] = Cytotoxicity against human Raji cells assessed as cell viability at 32 nmol after 48 hrs by trypan blue assay; assay type: cell-based; conditions: read-out: Activity
Procedure, shortened: (§1)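 Raji cells grown to 10^6 cells/mL, pelleted and resuspended in RPMI 1640 with 10% FCS containing 4 mM n-butyric acid and 32 pmol TPA (20 ng/mL). Test compound added in DMSO at 32, 3.2 or 0.32 nmol (footnote also defines 16 nmol as 500 mol ratio). Incubated 48 h at 37 °C. Viable cells counted by Trypan Blue on a hemocytometer.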

[3] = Cytotoxicity against human Raji cells assessed as cell viability at 16 nmol after 48 hrs by trypan blue assay; assay type: cell-based; conditions: read-out: Activity; procedure, shortened: as §1
[4] = Cytotoxicity against human Raji cells assessed as cell viability at 3.2 nmol after 48 hrs by trypan blue assay; assay type: cell-based; conditions: read-out: Activity; procedure, shortened: as §1
[5] = Cytotoxicity against human Raji cells assessed as cell viability at 0.32 nmol after 48 hrs by trypan blue assay; assay type: cell-based; conditions: read-out: Activity; procedure, shortened: as §1
Raji [6] = assay: TPA-induced EBV-early antigen activation in human Raji cells at 32 nmol after 48 hrs relative to TPA; conditions: human gammaherpesvirus 4
Raji [7] = assay: TPA-induced EBV-early antigen activation in human Raji cells at 16 nmol after 48 hrs relative to TPA; conditions: human gammaherpesvirus 4
Raji [8] = assay: TPA-induced EBV-early antigen activation in human Raji cells at 3.2 nmol after 48 hrs relative to TPA; conditions: human gammaherpesvirus 4
Raji [9] = assay: TPA-induced EBV-early antigen activation in human Raji cells at 0.32 nmol after 48 hrs relative to TPA; conditions: human gammaherpesvirus 4

SMILES | IC50 [1] [molar ratio] | viability at 48 h, 32 nmol [2] [%] | viability at 48 h, 16 nmol [3] [%] | viability at 48 h, 3.2 nmol [4] [%] | viability at 48 h, 0.32 nmol [5] [%] | EBV-EA activation (Raji [6]) [%] | EBV-EA activation (Raji [7]) [%] | EBV-EA activation (Raji [8]) [%] | EBV-EA activation (Raji [9]) [%]
COc1cc2oc3cc(O)c(OC)c(CC=C(C)C)c3c(=O)c2c(O)c1CC=C(C)C | 270 | 70 | > 80 | > 80 | > 80 | 0 | 20.5 | 62.6 | 90.4
COc1c(O)c(CC=C(C)C)c2oc3cc(O)c(CC=C(C)C)c(O)c3c(=O)c2c1CC=C(C)C | 210 | 70 | > 80 | > 80 | > 80 | 0 | 16.3 | 59.2 | 83.8
CC1=C(/C=C/C(C)=C/C=C/C(C)=C/C=C/C=C(C)/C=C/C=C(C)/C=C/C2=C(C)CCCC2(C)C)C(C)(C)CCC1 [BETA CAROTENE] | 400 |  |  |  |  | 9.1 | 34.3 | 82.7 | 100
CC(C)=CCC/C(C)=C/Cc1c(O)c(O)cc2oc3cc(O)c(CC=C(C)C)c(O)c3c(=O)c12 [NORCOWANIN] | 315 | 70 | > 80 | > 80 | > 80 | 0 | 31.9 | 70.1 | 94.2

The next lines start with results.

IC50 [1] [molar ratio] | SMILES | viability at 48 h, 32 nmol [2] [%] | viability at 48 h, 16 nmol [3] [%] | viability at 48 h, 3.2 nmol [4] [%] | viability at 48 h, 0.32 nmol [5] [%] | EBV-EA activation (Raji [6]) [%] | EBV-EA activation (Raji [7]) [%] | EBV-EA activation (Raji [8]) [%] | EBV-EA activation (Raji [9]) [%]
320 | COc1c(O)cc2oc3cc(O)c(CC=C(C)C)c(O)c3c(=O)c2c1C/C=C(\C)CCC=C(C)C [COWANIN] | 70 | > 80 | > 80 | > 80 | 0 | 33.6 | 71.6 | 95.8
310 | COc1c(O)cc2oc3cc(O)c(C/C=C(/C)CO)c(O)c3c(=O)c2c1C/C=C(\C)CCC=C(C)C [COWANOL] | 70 | > 80 | > 80 | > 80 | 0 | 30.5 | 69.6 | 93.1
398 | COc1cc2c(=O)c3c(O)c(C/C=C(\C)CCC=C(C)C)c(O)cc3oc2cc1O [COWAXANTHONE] | 70 | > 80 | > 80 | > 80 | 0 | 40.6 | 76.6 | 97.5
220 | COc1c(O)cc2oc3cc(O)c(CC=C(C)C)c(O)c3c(=O)c2c1CC=C(C)C [MANGOSTIN] | 70 | > 80 | > 80 | > 80 | 0 | 19.1 | 60 | 89.2
340 | COc1c(O)cc2oc3cc(O)cc(O)c3c(=O)c2c1C/C=C(\C)CCC=C(C)C [RUBRAXANTHONE] | 70 | > 80 | > 80 | > 80 | 0 | 39.5 | 74.1 | 96.8
